Inconclusive results are not listed.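 How the source made its calls, unless noted: active means cell viability at or below a set limit in both duplicate runs, the limit being the all-compound median minus 4 SD (cut at about 23% in these data, passing the limit was not always enough); inconclusive means no clear call, values can overlap the other calls; inactive means the rest.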
What was measured:
[1] = S. cerevisiae growth inhibition in permissive medium (OD615), pilot counter-assay for S. cerevisiae lifespan shortening project, permissive growth control (AID 705;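 active means growth inhibition above 25% in both replicates, a cutoff set 3 SD above the mean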); conditions: OD615, 24 h, at 10 µM, hits give high values
How it was run: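 System: S. cerevisiae with engineered DeaD lifespan system. Medium: SC raffinose/galactose permissive medium. Doses: single compound dose of 10 µM, 0.25% DMSO final. Schedule: 24 h exposure, 30 °C. Measured by: OD615 turbidity read. Read-out: growth inhibition.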

[2] = S. cerevisiae growth inhibition in restrictive medium, OD615, pilot screen, restrictive growth control, yeast lifespan reduction project (AID 706;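 active means growth inhibition above a set limit, 3 SD over mean compound inhibition, in both replicates, cut at about 43% in these data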;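 further: modified DeaD lifespan yeast strain shifted to restrictive glucose medium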); conditions: OD615, 48 h, at 10 µM, hits give high values
How it was run: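 Assay system – genetically modified Saccharomyces cerevisiae, DeaD replicative lifespan assay strain · Medium – CSMM-D glucose medium · Doses – 10 µM compound, 0.25% DMSO · Times – 4 h pre-incubation, 48 h exposure at 30 °C · Signal – optical density at 615 nm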

[3] = doxorubicin toxicity protection in MRP-1 cells – H69AR cells, CellTiter-Glo, duplicate, MRP-1 activator project, pilot screen (AID 807;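 active means viability increase at or above a cutoff of the median across tested compounds plus 3 SD, cut at about 8.5% in these data, passing the limit was not always enough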;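 further: compound pretreatment 18-22 h then 72 h combined with doxorubicin; 0% = doxorubicin alone and 100% = vehicle without doxorubicin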); conditions: H69AR viability with doxorubicin, CellTiter-Glo luminescence; at 10 µM; hits give high values
[4] = viability of HCT116 without oncogenic beta-catenin – human colon tumor cells, pilot screen (AID 823); conditions: HCT116 beta-catenin knockout viability, CellTiter-Glo, 60 h; at 10 µM; hits give low values;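 further: 0% = wells killed by 20 µM Hyamine and 100% = untreated DMSO cell wells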
[5] = viability of PTEN-null HCT116 cells – cell-based, HCT116 clonal line, CellTiter-Glo, pilot screen (AID 824;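 active means viability at or below 27.92% in each of two runs, the all-compound median minus 4 SD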;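 further: 0% = 20 µM Hyamine control and 100% = vehicle cell control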); conditions: HCT116 PTEN-deleted viability, 60 h, at 10 µM, hits give low values
[6] = RAM pathway blockade in budding yeast – dse1pr::URA3 reporter, 5-FOA selection, pilot screen (AID 869;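 active means inhibition over a set limit, the all-compound mean plus 3 SD, in both replicate runs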;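 further: 0% = DMSO wells with no growth and 100% = 10 µM 1-NA-PP1 with full growth; RAM network block rescues cells from 5-FOA so hits raise OD615 growth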); conditions: S. cerevisiae dse1pr::URA3 5-FOA growth, OD615, 2 d; at 10 µM; hits give high values; strain carries analog-sensitive mutant Cbk1 kinase
[7] = RAM signaling pathway blockade in yeast – S. cerevisiae, Pdr1DBD-CYC8 efflux-inhibited sensitized strain, primary screen (AID 1298;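 active means RAM network inhibition above 8.4% in each of two replicates, 3 SD over the compound average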;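 further: 0% = DMSO untreated cells without growth and 100% = 10 µM 1-NA-PP1 full growth; higher means more yeast growth rescued from 5-FOA killing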); conditions: S. cerevisiae cbk1-as DSE1-URA3 strain, 5-FOA growth OD615, 2 d; at 50 µM; hits give high values

CCOc1ccccc1Nc1nnc(Cc2ccccc2Cl)c(=O)[nH]1
inactive: growth inhibition [1] -24.5% | growth inhibition [2] -19.1% | viability increase [3] -2.83% | viability [4] 90.7% | viability [5] 94.6% | inhibition [6] 0.115% | RAM network inhibition [7] 5.74%

CCOc1ccc(C2CC(c3ccc(F)cc3)n3ncnc3N2)cc1 (stereo not drawn)
inactive: growth inhibition [1] 4.61% | growth inhibition [2] -1.42% | viability increase [3] -0.13% | viability [4] 100% | viability [5] 91.1% | inhibition [6] 2.65% | RAM network inhibition [7] -0.36%

COCCCNC(=O)COc1cc(C)c(Cl)c(C)c1
inactive: growth inhibition [1] -3.79% | growth inhibition [2] -2.48% | viability increase [3] -1.76% | viability [4] 95.5% | viability [5] 96.3% | inhibition [6] -0.185% | RAM network inhibition [7] 1.45%

COc1ccc(C(=O)Oc2ccc3c(c2)OCO3)cc1OC
inactive: growth inhibition [1] -6.54% | growth inhibition [2] -4.45% | viability increase [3] -0.06% | viability [4] 85.9% | viability [5] 100% | inhibition [6] 1.68% | RAM network inhibition [7] 3.32%

O=C(Nc1ccc2nc3n(c(=O)c2c1)CCCCC3)c1ccccn1
inactive: growth inhibition [1] -2.29% | growth inhibition [2] 2.34% | viability increase [3] 1.28% | viability [4] 102% | viability [5] 107% | inhibition [6] 0.8% | RAM network inhibition [7] -2.05%

CCn1c(C(C)NC(C)=O)nc2ccccc21 (stereo not drawn)
inactive: growth inhibition [1] -13.6% | growth inhibition [2] -5.8% | viability increase [3] 0.8% | viability [4] 112% | viability [5] 106% | inhibition [6] 2.2% | RAM network inhibition [7] 3.48%

Cc1nn(CCCC(=O)N2CCc3ccccc3C2)c(=O)c2cc3sccc3n12
inactive: growth inhibition [1] -4.89% | growth inhibition [2] -14.2% | viability increase [3] -1.17% | viability [4] 97% | viability [5] 88.1% | inhibition [6] 1.39% | RAM network inhibition [7] 0.42%

COc1nc(Nc2ccc3c(c2)OCO3)nc(OC)n1
inactive: growth inhibition [1] -22% | growth inhibition [2] -10.4% | viability increase [3] -2.8% | viability [4] 102% | viability [5] 93.6% | inhibition [6] 3.51% | RAM network inhibition [7] 4.7%

CCCCNc1ncnc2c1cnn2-c1ccc(C)cc1C
inactive: growth inhibition [1] 6.55% | growth inhibition [2] 9.48% | viability increase [3] -3.72% | viability [4] 92.8% | viability [5] 89.2% | inhibition [6] -0.12% | RAM network inhibition [7] 0.27%

CCOC(=O)Nc1ccc2c(c1)N(C(=O)N(CC)CC)c1ccccc1CC2
inactive: growth inhibition [1] -8.36% | growth inhibition [2] -26.2% | viability increase [3] -3.07% | viability [4] 71.6% | viability [5] 71.3% | inhibition [6] 2.9% | RAM network inhibition [7] 2.11%

COc1ccccc1N1CCN(C(=O)CN(c2ccccc2OC)S(=O)(=O)c2ccccc2)CC1
inactive: growth inhibition [1] -0.685% | growth inhibition [2] -7.83% | viability increase [3] -1.57% | viability [4] 87.5% | viability [5] 83.9% | inhibition [6] 0.845% | RAM network inhibition [7] 4.88%

Cc1ccc(C)c(S(=O)(=O)NC(CC(C)C)C(=O)O)c1 (stereo not drawn)
inactive: growth inhibition [1] -9.28% | growth inhibition [2] -29.3% | viability increase [3] -1.32% | viability [4] 105% | viability [5] 102% | inhibition [6] 1.69% | RAM network inhibition [7] 2.5%

CC1CCCCN1CCCNC(=O)C1CCN(c2nc3ccccc3o2)CC1 (stereo not drawn)
inactive: growth inhibition [1] -2.48% | growth inhibition [2] -4.11% | viability increase [3] -0.83% | viability [4] 99.9% | viability [5] 97.8% | inhibition [6] 0.5% | RAM network inhibition [7] 3.1%

Cc1onc(-c2ccccc2)c1C(=O)Nc1nnc(N2CCCCCC2)s1
inactive: growth inhibition [1] -15.2% | growth inhibition [2] -12% | viability increase [3] 2% | viability [4] 101% | viability [5] 87.5% | inhibition [6] 1.23% | RAM network inhibition [7] 3.72%

COC(=O)CN(n1cnnc1)S(=O)(=O)c1ccccc1
inactive: growth inhibition [1] -9.75% | growth inhibition [2] -4.21% | viability increase [3] -0.13% | viability [4] 99% | viability [5] 96.9% | inhibition [6] 1.23% | RAM network inhibition [7] -0.62%

CCC(O)CNc1nc(SC)nc2sc3c(c12)CCN(C)C3 (stereo not drawn)
inactive: growth inhibition [1] -7.7% | growth inhibition [2] -14.2% | viability increase [3] -3.74% | viability [4] 99.2% | viability [5] 91.2% | inhibition [6] 2.08% | RAM network inhibition [7] 0.46%

CC(C)Nc1ncnc2c1cnn2-c1ccc(Cl)cc1
inactive: growth inhibition [1] 5.42% | growth inhibition [2] -5.25% | viability increase [3] -3.14% | viability [4] 83.3% | viability [5] 72.6% | inhibition [6] 1.14% | RAM network inhibition [7] -0.94%

CCN1C(=O)c2ccc(-c3nc4ccccc4c(=O)o3)cc2C1=O
inactive: growth inhibition [1] -8.45% | growth inhibition [2] -0.43% | viability increase [3] -0.05% | viability [4] 99% | viability [5] 94.7% | inhibition [6] 1.71% | RAM network inhibition [7] 3.16%

COC(=O)c1ccc(NC(=O)Cn2nc(SC)n(N)c2=S)cc1
inactive: growth inhibition [1] -11.2% | growth inhibition [2] -14.1% | viability increase [3] -0.99% | viability [4] 98% | viability [5] 99.3% | inhibition [6] 1.85% | RAM network inhibition [7] 7.07%

COc1ccc(CNC(=O)c2cnn3c(C(F)F)cc(C)nc23)cc1OC
inactive: growth inhibition [1] -6.09% | growth inhibition [2] 9.23% | viability increase [3] 0.02% | viability [4] 92.3% | viability [5] 86.2% | inhibition [6] 1.99% | RAM network inhibition [7] 2.31%

Cc1ccc(Cl)cc1N1CCN(C(=O)C2CCN(c3nnc(-n4cccc4)s3)CC2)CC1
inactive: growth inhibition [1] -6.07% | growth inhibition [2] -7.06% | viability increase [3] 2.36% | viability [4] 64% | viability [5] 64% | inhibition [6] 4.06% | RAM network inhibition [7] 8.04%

Cc1ccc(N)c(C(O)(C(F)(F)F)C(F)(F)F)c1
inactive: growth inhibition [1] -4.98% | growth inhibition [2] -2.67% | viability increase [3] 2.71% | viability [4] 105% | viability [5] 99.6% | inhibition [6] -0.695% | RAM network inhibition [7] 2.27%

O=C(OCC(F)(F)C(F)F)c1ccccc1C(=O)Oc1ccc(F)cc1F
inactive: growth inhibition [1] -2.13% | growth inhibition [2] -13.3% | viability increase [3] -3.1% | viability [4] 99.1% | viability [5] 96.1% | inhibition [6] 1.86% | RAM network inhibition [7] 3.89%

Cc1cc(=O)[nH]c(Cc2ccc(OC(C)C)cc2)n1
inactive: growth inhibition [1] -6.43% | growth inhibition [2] -15.4% | viability increase [3] -1.17% | viability [4] 98.4% | viability [5] 93.2% | inhibition [6] 1.98% | RAM network inhibition [7] 5.82%

Source: PubChem BioAssay
